Assay results taken from ChEMBL document CHEMBL5678817, “FTBMT, a Novel and Selective GPR52 Agonist, Demonstrates Antipsychotic-Like and Procognitive Effects in Rodents, Revealing a Potential Therapeutic Agent for Schizophrenia” (J Pharmacol Exp Ther, 2017).
Calls of active or inactive are those of the source. The calls are words filed in the database; no cut-off is given here.

Assays:
Rattus norvegicus = test: Effect on prolactin level in Wistar rat at 1 mg/kg, po […] by immunoassay; type: functional, organism-based
In short: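 Male Wistar rats (7 weeks) dosed orally (haloperidol 1 mg/kg among arms) or vehicle. Trunk blood taken into EDTA 1 h later and centrifuged 1600 g, 20 min, 4 °C. Plasma prolactin measured by rat prolactin enzyme immunoassay; n = 4.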

Mus musculus = test: Antipsychotic activity in methamphetamine-induced hyperactivity in ICR mouse assessed as minimum effective dose administered orally; type: functional; details: route po, read-out: MED

Row | Structure (SMILES) | Activity (Rattus norvegicus) | minimal effective dose (Mus musculus) [mg/kg]
1 | O=C(CCCN1CCC(O)(c2ccc(Cl)cc2)CC1)c1ccc(F)cc1 | Active | –
2 | Cc1cc2c(s1)Nc1ccccc1N=C2N1CCN(C)CC1 [OLANZAPINE] | – | 1
